What all share (assay type): functional
Experiment [1] has as its system Mus musculus. In words: Compound was evaluated for antitumor activity against L1210 leukemia in mice by NCI screener test at a dose of 100 mg/kg. In outline:
(§1)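 Tested in mice bearing L1210 or P-388 leukemia in the National Cancer Institute screening program under NCI standard assay protocols. Read-out is survival as % T/C, treated versus control, at each dose level.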

Experiment [2] deals with Mus musculus. The experiment can be described thus: Compound was evaluated for antitumor activity against L1210 leukemia in mice by NCI screener test at a dose of 50 mg/kg. In outline: as §1
For experiment [3], the system named is Mus musculus. In words: Compound was evaluated for antitumor activity against L1210 leukemia in mice by NCI screener test at a dose of 200 mg/kg. In outline:
as §1

Experiment [4] deals with Mus musculus. The experiment can be described thus: Compound was evaluated for antitumor activity against L1210 leukemia in mice by W screener test at a dose of 250 mg/kg.
Experiment [5] relates to Mus musculus. In words: Compound was evaluated for antitumor activity against P-388 leukemia in mice by NCI screener test at a dose of 25 mg/kg. An outline of the steps:
as §1

Experiment [6] relates to Mus musculus. In words: Compound was evaluated for antitumor activity against P-388 leukemia in mice by NCI screener test at a dose of 200 mg/kg. An outline of the steps: as §1
Experiment [7] relates to Mus musculus. The experiment can be described thus: Compound was evaluated for antitumor activity against P-388 leukemia in mice by NCI screener test at a dose of 50 mg/kg. In outline: as §1
Experiment [8] relates to Mus musculus. In words: Compound was evaluated for antitumor activity against L1210 leukemia in mice by W screener test at a dose of 500 mg/kg. An outline of the steps:
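L1210 leukemia in mice, run at Virginia Commonwealth University by G. L. Wampler at higher dose levels, following NCI standard assay guidelines. Activity is reported as survival % T/C.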

Experiment [9] concerns Mus musculus. In words: Compound was evaluated for antitumor activity against P-388 leukemia in mice by NCI screener test at a dose of 100 mg/kg. In outline:
as §1

In the case of `Cc1cn([C@H]2C[C@H](O)[C@@H](CO[P+]([O-])(N3CC3(C)C)N3CC3(C)C)O2)c(=O)[nH]c1=O` (stereo partly drawn), the figures for the T/C in the experiment on Mus musculus [1], with Mus musculus [2] and in the experiment with Mus musculus [3] were 105%, 94% and 124%, respectively.

For the molecule `Cc1cn([C@H]2C[C@H](O)[C@@H](CO[P+]([O-])(N3CC3)N3CC3)O2)c(=O)[nH]c1=O`, the T/C in the experiment with Mus musculus [1] was 100%; in the experiment on Mus musculus [2] it was 107%; with Mus musculus [3], 94%.

Take `CC(=O)O[C@H]1C[C@H](n2cc(C)c(=O)[nH]c2=O)O[C@@H]1CO[P+]([O-])(N1CC1)N1CC1`: the T/C in the experiment on Mus musculus [4] is reported as 111%; in the experiment with Mus musculus [5], 104%; with Mus musculus [6], 142%; in the experiment on Mus musculus [7] it was 112%; in the experiment on Mus musculus [2], 107%; in the experiment on Mus musculus [8], 111%. For the same molecule, the figures for the T/C in the experiment with Mus musculus [9] and with Mus musculus [3] were 124% and 112%, respectively.

As for `CC(=O)O[C@H]1C[C@H](n2cc(C)c(=O)[nH]c2=O)O[C@@H]1CO[P+]([O-])(N1CC1(C)C)N1CC1(C)C` (stereo partly drawn), the T/C with Mus musculus [4] was 125%; with Mus musculus [5], 110%; with Mus musculus [6] it was 154%; in the experiment on Mus musculus [1], 112%; in the experiment with Mus musculus [7] it was 138%; in the experiment on Mus musculus [2], 110%. Further, the T/C in the experiment on Mus musculus [8] is recorded as 137%; with Mus musculus [9], 141%; in the experiment with Mus musculus [3], 123%.

As usually defined, the T/C is the ratio of treated to control.
